Laboratory results published in ChEMBL document CHEMBL4382240, “Discovery of novel 2,5-dihydroxyterephthalamide derivatives as multifunctional agents for the treatment of Alzheimer's disease” (Bioorg Med Chem, 2018).
Calls of active or inactive are those of the source. The rule behind the calls is not given here.

Assays:
[1] = Antioxidant activity assessed as trolox equivalent of APPH-induced radical scavenging activity at 5 uM preincubated for 15 mins followed by AAPH addition measured every minute for 90 mins by ORAC fluorescein assay; type: functional
Summary of the method: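 ORAC-FL in 75 mM phosphate buffer, pH 7.4. Fluorescein (150 nM final) and sample (tested at 1–10 µM) incubated 15 min at 37 °C. AAPH (12 mM final) then added, and fluorescence (ex 485/em 535 nm) read every minute for 90 min. Trolox standard 1–8 µM; result expressed as µM Trolox equivalent per µM compound. Duplicate wells; three independent experiments.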

[2] = Cytotoxicity against […] cells assessed as decrease in cell viability up to 10 uM preincubated for 30 mins followed by LPS stimulation and measured after 24 hrs by MTT assay; type: cell-based
Summary of the method: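 BV-2 cells grown 24 h, then treated with compound (0.5, 2.5, 10.0 µM) for 30 min, with or without LPS (1.0 µg/mL), for a further 24 h. MTT (5 mg/mL) added for 4 h, formazan dissolved in DMSO, A490 read. Viability given as percent of untreated cells. Triplicate wells; three independent experiments.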

[3] = molecular target: T1, Amyloid-beta precursor protein (Homo sapiens, UniProt P05067); test: Disaggregation of self-induced preformed fibrils of human amyloid beta (1 to 42) at 25 uM after 24 hrs by Thioflavin T based fluorometric assay relative to control
T1 sequence (P05067 whole entry): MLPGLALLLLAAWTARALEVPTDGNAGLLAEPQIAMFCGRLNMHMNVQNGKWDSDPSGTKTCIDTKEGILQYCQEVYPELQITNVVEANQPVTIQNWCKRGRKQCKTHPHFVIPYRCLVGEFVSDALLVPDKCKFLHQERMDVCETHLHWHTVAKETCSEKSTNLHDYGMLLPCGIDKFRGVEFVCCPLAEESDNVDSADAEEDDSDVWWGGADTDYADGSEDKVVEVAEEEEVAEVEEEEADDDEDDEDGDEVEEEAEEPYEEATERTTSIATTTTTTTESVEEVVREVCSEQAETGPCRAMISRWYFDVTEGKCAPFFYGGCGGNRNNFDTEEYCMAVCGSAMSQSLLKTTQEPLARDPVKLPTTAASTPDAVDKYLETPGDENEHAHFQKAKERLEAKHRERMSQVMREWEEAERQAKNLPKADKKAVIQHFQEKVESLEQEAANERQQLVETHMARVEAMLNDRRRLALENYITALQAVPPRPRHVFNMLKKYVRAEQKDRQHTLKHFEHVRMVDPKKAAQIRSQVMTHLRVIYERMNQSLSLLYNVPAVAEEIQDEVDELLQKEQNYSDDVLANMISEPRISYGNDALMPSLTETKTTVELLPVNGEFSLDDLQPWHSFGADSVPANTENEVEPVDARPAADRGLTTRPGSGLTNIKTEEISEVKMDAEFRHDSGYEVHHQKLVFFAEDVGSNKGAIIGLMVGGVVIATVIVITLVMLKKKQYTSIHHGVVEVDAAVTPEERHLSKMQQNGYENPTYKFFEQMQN
Summary of the method: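 Aβ1-42 diluted in HEPES buffer (20 mM, pH 6.6, 150 mM NaCl) and pre-aggregated 24 h at 37 °C. Compound (25 µM) then added for another 24 h at 37 °C on a sealed plate. Remaining fibrils read by ThT fluorescence in glycine-NaOH, pH 8.5. Triplicate; three independent experiments.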

[4] = Metal chelating activity assessed as compound-Al3+ complex formation at 37.5 uM after 30 mins by UV spectrometry method
Summary of the method: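 Compound and metal salt (CuCl2, ZnCl2, FeSO4 or AlCl3), each 37.5 µM final in methanol, incubated 30 min at room temperature. UV-vis spectra recorded from 200 to 600 nm and compared with the compound alone.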

[5] = molecular target: T1, Amyloid-beta precursor protein; test: Inhibition of human amyloid beta (1 to 42) self-induced aggregation at 25 uM after 24 hrs by Thioflavin T based fluorometric assay relative to control
Summary of the method: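 Aβ1-42 (25 µM final) incubated with compound (25 µM final) in 50 mM phosphate buffer, pH 7.4, for 24 h at 37 °C under a sealing film. ThT (5 µM) in 50 mM glycine-NaOH, pH 8.5, then added and fluorescence measured. Triplicate; mean ± SD of three independent experiments.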

[6] = Anti-inflammatory activity in […] cells assessed as inhibition of LPS-stimulated NO release at 10 uM preincubated for 30 mins followed by LPS stimulation and measured after 24 hrs by Griess reagent based assay relative to control; type: functional; settings: BV-2
Summary of the method: (§1)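 BV-2 cells cultured 24 h in DMEM (10% FBS, glutamine, pyruvate, pen/strep) at 37 °C, 5% CO2. Compound (DMSO stock diluted in PBS) added 30 min before LPS (1.0 µg/mL), then 24 h. Nitrite in supernatant measured by Griess reagent for 10 min at room temperature, A540, against a NaNO2 standard curve. Triplicate wells; mean ± SD of three independent experiments.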

[7] = molecular target: Acetylcholinesterase (Electrophorus electricus) (UniProt O42275); test: Mixed-type inhibition of electric eel AChE at 2.5 to 10 uM preincubated for 15 mins followed by varying levels of acetylthiocholine iodide substrate addition by Lineweaver-Burk plot analysis
Chain of Acetylcholinesterase (Electrophorus electricus) (O42275 24-633 limits assumed): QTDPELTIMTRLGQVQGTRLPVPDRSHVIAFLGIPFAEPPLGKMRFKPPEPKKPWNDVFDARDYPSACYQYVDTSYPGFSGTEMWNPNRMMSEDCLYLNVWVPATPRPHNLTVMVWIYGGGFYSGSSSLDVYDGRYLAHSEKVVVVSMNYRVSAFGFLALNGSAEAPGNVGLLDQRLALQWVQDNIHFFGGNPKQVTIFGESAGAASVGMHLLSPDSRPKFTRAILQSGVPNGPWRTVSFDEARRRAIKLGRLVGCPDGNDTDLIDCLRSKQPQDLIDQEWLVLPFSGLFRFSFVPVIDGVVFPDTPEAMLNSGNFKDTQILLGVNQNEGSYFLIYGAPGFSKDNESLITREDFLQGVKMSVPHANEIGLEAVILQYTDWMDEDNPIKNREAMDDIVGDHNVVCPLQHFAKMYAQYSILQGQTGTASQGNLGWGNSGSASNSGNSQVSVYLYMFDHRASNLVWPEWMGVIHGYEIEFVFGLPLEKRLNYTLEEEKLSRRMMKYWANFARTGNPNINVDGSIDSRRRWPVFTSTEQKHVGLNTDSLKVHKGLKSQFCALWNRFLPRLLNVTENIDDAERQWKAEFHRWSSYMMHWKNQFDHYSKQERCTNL

[8] = Anti-inflammatory activity in […] cells assessed as inhibition of LPS-stimulated NO release at 2.5 uM preincubated for 30 mins followed by LPS stimulation and measured after 24 hrs by Griess reagent based assay relative to control; type: functional; settings: BV-2; summary of the method: as §1
[9] = Effect on TNFalpha release in […] cells up to 10 uM after 24 hrs by ELISA; type: ADME, cell-based
Summary of the method: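 BV-2 cells exposed to compound up to 10 µM with no added LPS. TNF-α in the medium measured by ELISA. Mean ± SD of three independent experiments.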

With `CCN(CCCCNC(=O)c1cc(O)c(C(=O)NCCCCN(CC)Cc2ccccc2OC)cc1O)Cc1ccccc1OC` the Activity [1] was 0.97 equiv, the Activity [2] was “Non-Toxic” and the Activity [3] was 75.2%. The Activity [4] was “Active”, the inhibition [5] was 96.2% and the inhibition at 10 µM [6] was 58.3%. For the same compound, the inhibition [7] was “Active”, the inhibition at 2.5 µM [8] was 30% and the Activity [9] was “Non-Toxic”.
